For seven compounds, GI50 and RatioGI50 results are on record in ChEMBL document CHEMBL3769392, “Synthesis, antiproliferative activities, and computational evaluation of novel isocoumarin and 3,4-dihydroisocoumarin derivatives” (Eur J Med Chem, 2016).

One may read the GI50 as the concentration at which growth is held to half of that of the control. Read a low GI50 as more potent growth inhibition.

Converted amounts (≈) assume the structure as drawn.

A short description of data set [1]: Antiproliferative activity against human PC3 cells after 48 hrs by SRB assay. Particulars: PC-3, 48 h. It is filed as functional. In outline:
(§1)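 Cells kept in RPMI 1640 with 5% FBS and 1% penicillin/streptomycin at 37 °C, 5% CO2, and used at passages 5–12. Seeded at 3 to 5 x 10^4 cells/mL and exposed 48 h to 0.25, 2.5, 25 and 250 µg/mL in DMSO/RPMI (final DMSO ≤ 0.25%). Doxorubicin 0.025–25 µg/mL served as positive control. Fixed with 50% TCA at T0 and at endpoint, SRB protein read at 540 nm. Growth was T0-corrected and GI50 taken by non-linear regression.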

The subject of data set [2] is HaCaT. As to the kind of experiment: Selectivity index, ratio of GI50 for human HaCaT cells to GI50 for human HT-29 cells. It is filed as functional.
Data set [3] relates to HaCaT. As to the kind of experiment: Selectivity index, ratio of GI50 for human HaCaT cells to GI50 for human U251 cells. It is filed as functional.
Data set [4] concerns U-251. As to the kind of experiment: Antiproliferative activity against human U251 cells after 48 hrs by SRB assay. It is filed as functional. Particulars: U-251, 48 h. In outline:
as §1

The subject of data set [5] is NCI-H460. As to the kind of experiment: Antiproliferative activity against human NCI-H460 cells after 48 hrs by SRB assay. Format: functional. Conditions: NCI-H460, 48 h. A digest of the protocol:
as §1

Data set [6] has as its system HT-29. Briefly: Antiproliferative activity against human HT-29 cells after 48 hrs by SRB assay. Particulars: HT-29, 48 h. It is filed as functional. A digest of the protocol: as §1
For orientation: Sulforhodamine B stains cellular protein and so reports cell mass.

Data set [7] relates to NCI-H460. Briefly: Selectivity index, ratio of GI50 for human HaCaT cells to GI50 for human NCI-H460 cells. It is filed as functional.
The test system of data set [8] is MCF7. Briefly: Antiproliferative activity against human MCF7 cells after 48 hrs by SRB assay. Particulars: MCF7, 48 h. Format: functional. A digest of the protocol: as §1
For data set [9], the system named is 786-0. As to the kind of experiment: Antiproliferative activity against human 786-0 cells after 48 hrs by SRB assay. Format: functional. Conditions: 786-0, 48 h. A digest of the protocol: as §1
Data set [10] concerns HaCaT. Briefly: Selectivity index, ratio of GI50 for human HaCaT cells to GI50 for human PC3 cells. It is filed as functional.
A short description of data set [11]: Cytotoxicity against human HaCaT cells after 48 hrs by SRB assay. Format: cell-based. In outline:
as §1

Data set [12] relates to HaCaT. As to the kind of experiment: Selectivity index, ratio of GI50 for human HaCaT cells to GI50 for human 786-0 cells. Format: functional.
The test system of data set [13] is HaCaT. Briefly: Selectivity index, ratio of GI50 for human HaCaT cells to GI50 for human MCF7 cells. Format: functional.
The test system of data set [14] is HaCaT. As to the kind of experiment: Selectivity index, ratio of GI50 for human HaCaT cells to GI50 for human NCI-ADR-RES cells. Format: functional.
A short description of data set [15]: Antiproliferative activity against human NCI-ADR-RES cells after 48 hrs by SRB assay. Format: functional. A digest of the protocol:
as §1

`COc1ccc2cc(COCCCc3cccnc3)oc(=O)c2c1`: the GI50 in data set [1] was 25 µg/mL (≈ 76.8 µM); in [4] it was 28.5 µg/mL (≈ 87.6 µM); in data set [5] it was 29.6 µg/mL (≈ 91 µM); in data set [6], 25.8 µg/mL (≈ 79.3 µM); in [8] it was 26.5 µg/mL (≈ 81.4 µM); in data set [9], 28.6 µg/mL (≈ 87.9 µM). This compound returned a concentration for 50% growth inhibition (GI50) in [15] of 28 µg/mL (≈ 86.1 µM). Besides, the RatioGI50 in data set [2] was 1.02; in [3] it was 0.92; in data set [7], 0.89; in [10], 1.05; in [12], 0.92; in data set [13] it was 0.99. The RatioGI50 in data set [14] is 0.94. This compound also had a concentration for 50% growth inhibition (GI50) at 48 h in data set [11] of 26.2 µg/mL (≈ 80.5 µM).

As to `COc1ccc2cc(CCCOCCCc3cccnc3)oc(=O)c2c1`, the 50% growth inhibitory concentration (GI50) was 26.3 µg/mL (≈ 74.4 µM) in data set [1]; 26.3 µg/mL (≈ 74.4 µM) in data set [4]; 25.2 µg/mL (≈ 71.3 µM) in [5]; 25 µg/mL (≈ 70.7 µM) in [6]; 23.8 µg/mL (≈ 67.3 µM) in data set [8]; 28.7 µg/mL (≈ 81.2 µM) in [9]. In addition, the GI50 in [15] turned out to be 19.3 µg/mL (≈ 54.6 µM). Also, the RatioGI50 in [2] stood at 1.08; in data set [3] it was 1.03; in data set [7], 1.07; in data set [10] it was 1.03; in [12], 0.94; in [13], 1.13. Besides, the RatioGI50 in [14] was 1.4. For the same compound, the GI50 at 48 h in [11] came to 27 µg/mL (≈ 76.4 µM).

As to `CCCCCOCCCc1cc2ccc(OC)cc2c(=O)o1`, the GI50 in data set [1] came to 8 µg/mL (≈ 26.3 µM); in [4], 19.4 µg/mL (≈ 63.7 µM); in data set [5], 32 µg/mL (≈ 105 µM); in data set [6], 28.3 µg/mL (≈ 93 µM); in data set [8], 6 µg/mL (≈ 19.7 µM); in data set [9], 25.5 µg/mL (≈ 83.8 µM). Also, the GI50 in [15] is 7.4 µg/mL (≈ 24.3 µM). In addition, the RatioGI50 in data set [2] was found to be 0.19; in data set [3], 0.28; in data set [7], 0.17; in [10], 0.69; in data set [12], 0.22; in data set [13], 0.92. Moreover, the RatioGI50 in data set [14] is recorded as 0.74. The GI50 at 48 h in data set [11] turned out to be 5.5 µg/mL (≈ 18.1 µM).

Regarding `COc1ccc2cc(CCCSc3nnnn3-c3ccccc3)oc(=O)c2c1`, the 50% growth inhibitory concentration (GI50) in data set [1] is 144 µg/mL (≈ 366 µM); in [4] it was 43.3 µg/mL (≈ 110 µM); in [5] it was at least 250 µg/mL; in data set [6], at least 250 µg/mL; in data set [8], 45.7 µg/mL (≈ 116 µM); in data set [9] it was 51.1 µg/mL (≈ 130 µM). For the same compound, the 50% growth inhibitory concentration (GI50) in [15] was at least 250 µg/mL. The RatioGI50 is over 5.77 in data set [3], over 1.73 in data set [10], over 4.89 in data set [12] and over 5.47 in data set [13]. The 50% growth inhibitory concentration (GI50) at 48 h in data set [11] is at least 250 µg/mL.

On to `COc1ccc2cc(CO)oc(=O)c2c1`, for which the GI50 in data set [1] is 49.2 µg/mL (≈ 239 µM); in [4], 167 µg/mL (≈ 811 µM); in data set [5], 93.2 µg/mL (≈ 452 µM); in data set [6], 80.3 µg/mL (≈ 389 µM); in data set [8], 32.6 µg/mL (≈ 158 µM); in data set [9] it was 37.6 µg/mL (≈ 182 µM). This compound displayed a 50% growth inhibitory concentration (GI50) in data set [15] of 160 µg/mL (≈ 778 µM). Also, the RatioGI50 in data set [2] turned out to be 1.67; in data set [3], 0.8; in [7] it was 1.44; in data set [10], 2.73; in [12], 3.57; in data set [13], 4.12. Further, the RatioGI50 in data set [14] is on record as 0.84. For the same compound, the 50% growth inhibitory concentration (GI50) at 48 h in data set [11] is 134 µg/mL (≈ 652 µM).

For the compound `O=c1oc(CO)cc2ccccc12`, the GI50 in data set [1] was 118 µg/mL (≈ 669 µM); in data set [4], at least 250 µg/mL; in [5], at least 250 µg/mL; in data set [6] it was 168 µg/mL (≈ 956 µM); in data set [8] it was 89.3 µg/mL (≈ 507 µM); in data set [9] it was at least 250 µg/mL. Besides, the GI50 in [15] is at least 250 µg/mL. Further, the RatioGI50 in data set [2] worked out at 1.32; in data set [10], 1.88; in [13] it was 2.49. Moreover, in data set [11], growth was halved (GI50 at 48 h) at 222 µg/mL (≈ 1260 µM).

As for `COc1ccc2cc(CCCn3nnnc3-c3ccccc3)oc(=O)c2c1`, the concentration for 50% growth inhibition (GI50) in [1] was 180 µg/mL (≈ 496 µM); in [4], 67.4 µg/mL (≈ 186 µM); in data set [5], at least 250 µg/mL; in [6], at least 250 µg/mL; in data set [8] it was 75.2 µg/mL (≈ 208 µM); in data set [9], 224 µg/mL (≈ 619 µM). Further, the 50% growth inhibitory concentration (GI50) in [15] is at least 250 µg/mL. In addition, the RatioGI50 in data set [3] was over 3.71; in data set [10] it was over 1.39; in data set [12], over 1.12; in [13], over 3.32. This compound came in with a GI50 at 48 h in [11] of at least 250 µg/mL.
